# AF4-AF9 inh = blocks AF4 peptide binding to human AF9 | AlphaScreen, biotin-AF4 peptide binding to FLAG-AF9 | inhibition, % at 10 µM | actives 0.47% (n = 350,000);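 active = every replicate reaching a set inhibition limit, whatever the replicate mean, cut at about 25% in these data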;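 also: 0% = plate neutral control median and 100% = total signal loss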
# CASP6 VEID inh = inhibitors of human caspase-6 | P55212 | purified caspase-6, Z-VEID-R110 cleavage fluorescence | inhibition, % at 12.5 µM | actives 0.53% (n = 350,000) | AID 686996;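 active = mean inhibition across replicates at least about 35%, with every replicate also reaching that limit, limit read from the data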;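 also: 0% = median of neutral control wells and 100% = no fluorescence left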
# Target sequence (P55212 24-179 limits assumed): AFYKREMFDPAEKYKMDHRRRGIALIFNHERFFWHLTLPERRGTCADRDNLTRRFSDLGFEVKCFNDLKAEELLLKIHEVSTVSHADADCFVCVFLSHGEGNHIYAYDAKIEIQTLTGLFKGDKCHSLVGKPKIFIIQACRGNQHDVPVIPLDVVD
# Target sequence (P55212 194-293 limits assumed): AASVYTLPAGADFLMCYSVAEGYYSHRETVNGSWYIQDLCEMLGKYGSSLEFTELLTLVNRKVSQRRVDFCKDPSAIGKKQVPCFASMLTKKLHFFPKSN
# RAD52 anneal inh = inhibitors of human RAD52 DNA annealing. P43351. recombinant RAD52 DNA annealing, FRET fluorescence. inhibition, % at 18.7 µM. actives 0.46% (n = 360,000);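 active = every replicate showing at least 50% inhibition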
# RAD54 inh = RAD54 (human) branch migration inhibition; Q92698; RAD54 Holliday junction branch migration, FAM/BHQ fluorescence; inhibition, % at 10.4 µM; actives 0.14% (n = 360,000); AID 602329;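 active = mean normalized replicate activity at least 40 and at least half of replicates scoring 40 or more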;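 also: 0% = median of neutral control wells and 100% = median of positive control wells; inhibitors cause a drop in the FAM fluorescence signal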
# XiGFP reactiv = reactivates the inactive X chromosome in mouse fibroblasts | XiGFP mouse fibroblasts, % GFP-positive cells imaging, 3 d; cells co-treated with 5-aza-dC sensitizer; scaled so ellipticine positive control = 100% | activation, % at 7.58 µM | actives 0.055% (n = 360,000) | AID 743238;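 active = mean normalized replicate activation at least 10% and every replicate at or above 10%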;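 also: 0% = median of on-plate neutral control wells and 100% = ellipticine 6 µM median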
#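 material = 68-5-11 XiGFP fibroblast line | medium = DMEM plus 5-aza-dC sensitizer | schedule = 3 days compound exposure | benchmarks = positive control ellipticine, 6 µM final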
# S100A4 inh HTS = blocks human S100A4 binding to myosin IIA peptide. S100A4/TAMRA-MyoIIA peptide fluorescence polarization. inhibition, % at 10.7 µM. actives 0.14% (n = 360,000);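 active = mean inhibition of at least 70% across replicates, with every replicate also reaching that level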
# Target sequence (P26447 whole entry, looked up): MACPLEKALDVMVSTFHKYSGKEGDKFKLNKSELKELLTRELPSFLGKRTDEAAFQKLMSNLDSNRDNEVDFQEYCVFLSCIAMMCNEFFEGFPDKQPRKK
#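 Test system – S100A4 monomer (human) · Compound – single-point compound testing · Schedule – 5 min incubation before reading · Probe or stimulus – TAMRA-labelled myosin IIA heavy-chain peptide probe, 5 nM · Benchmarks – neutral control DMSO, positive control TFP · Medium – Calcium-containing HEPES buffer, pH 7.2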
# Starred values were filed as active, the others as inactive; i = inactive; ? = inconclusive; nt = not tested or not shown; ! = repeats disagree. In the library only some 1.3% were active in any assay of this set; here they are far more common.
SMILES,AF4-AF9 inh,CASP6 VEID inh,RAD52 anneal inh,RAD54 inh,XiGFP reactiv,S100A4 inh HTS
CCOC(=O)N1CCN(C(C(=O)NC2CCCC2)C(C)C)CC1 (stereo not given),nt,38*,-5,nt,0,0
Cc1ccc(S(=O)(=O)NCC[C@@H]2CC[C@@H](NC(=O)Nc3cccc(F)c3)[C@@H](CO)O2)cc1,0,0,9,-11,1,5
CC(C)NC(=O)N(C)C[C@@H]1Oc2ncc(-c3cccc(C#N)c3)cc2C(=O)N([C@@H](C)CO)C[C@@H]1C,nt,nt,nt,nt,0,nt
CCCC(=O)Nc1ccc2c(c1)C(=O)N(C)[C@@H]1CC[C@H](CC(=O)NCC3CCCCC3)O[C@@H]1CO2,0,1,-3,-1,0,12
CO[C@H]1CN(C)C(=O)c2ccc(NC(=O)C3CC3)cc2OC[C@@H](C)N(Cc2nccs2)C[C@H]1C,-2,3,4,-6,0,8
COc1ccc(NC(=O)Nc2ccc3c(c2)C(=O)N([C@@H](C)CO)C[C@@H](C)[C@H](CN(C)C(=O)c2ccccc2)OCCCC[C@@H](C)O3)cc1,7,2,2,1,0,42
Brc1ccc2c(c1)-c1ccccc1C1=NCCN12,-4,0,35,81*,0,-3
CC(C)NC(=O)N(C)C[C@@H]1Oc2cc(Br)ccc2S(=O)(=O)N([C@H](C)CO)C[C@H]1C,-2,-2,1,0,0,2
C[C@@H]1CN([C@H](C)CO)C(=O)c2cc(C3=CCCC3)cnc2O[C@H]1CN(C)C(=O)Cc1ccncc1,0,1,6,4,0,-28
O=C(O)/C(=C\c1ccc(C(F)(F)F)cc1)c1ccc(S(=O)(=O)N2CCCC2)s1,2,16,-19,1,0,1
Nc1cc(C(Cl)=C(Cl)Cl)c(S(N)(=O)=O)cc1S(N)(=O)=O,-1,76*,-18,-10,0,20
C#CCOCCOCCOCCNc1nc(N2CCN(C(=O)[C@H](CCCN=C(N)N)n3cc(C(N)[C@@H](C)CC)nn3)CC2)nc(N2CCN(C(=O)[C@H](CC(N)=O)n3cc([C@@H](N)CC(N)=O)nn3)CC2)n1 (stereo not given in full),25*,-198,13,-51,0,17
O=C(c1ccncc1)N1C[C@@H]2[C@H](c3ccccc31)[C@@H](CO)N2C(=O)CN1CCOCC1,3,-1,2,0,0,97*
COc1ccc2c3c(n(C)c2c1)[C@H](CO)NCC31CN(Cc2cc(-c3ccccc3)on2)C1,40*,nt,80*,nt,0,-19
COC(=O)c1ccc(Cn2cc(/C=C\[N+](=O)[O-])c3ccccc32)o1,3,5,-39,1,1,-2
C[C@H](CO)N1C[C@H](C)[C@H](CN(C)Cc2ccc(-c3ccccc3)cc2)Oc2ccc(NC(=O)CCCN(C)C)cc2CC1=O,3,4,53*,2,-1,3
O=C(NCc1ccccc1)C(c1ccco1)N(C(=O)c1csnn1)C1CC1 (stereo not given),41*,-1,-3,3,0,1
COc1cccc(S(=O)(=O)N2CC[C@@H]3[C@@H](CO)Nc4ccc(C#Cc5ccccc5)cc4[C@@H]32)c1,-1,-1,1,2,0,103*
O=C(Nc1ccc(Cl)cc1)N[C@H]1CC[C@H](CCNC(=O)c2ccccc2F)O[C@@H]1CO,-5,0,-11,-3,1,81*
C[C@H](CO)N1C[C@H](C)[C@H](CN(C)Cc2ccc3c(c2)OCO3)OCCCC[C@H](C)Oc2ccc(NS(=O)(=O)c3ccc(Cl)cc3)cc2C1=O,20,-1,63*,-7,0,-4
CN(C)CCN(Cc1ccc(Cl)cc1)c1ccccn1,0,-2,15,9,15*,1
O=C(c1ccccn1)N1C[C@H]2[C@@H](c3ccccc31)[C@H](CO)N2C(=O)Cc1ccccc1,-2,4,-6,-12,0,-4
COC(CNC(=O)CCc1c(C)nc2c(c(C)nn2-c2ccc(C)cc2)c1C)OC,-1,0,-7,-9,0,-1
Cc1ccc(S(=O)(=O)N/N=C\c2cc3c(cc2Br)OCO3)cc1,nt,nt,nt,0,0,nt
O=C1C=CC(=O)c2c(O)c(N3CCN(CCO)CC3)c(Cl)c(O)c21,14,93*,29,nt,0,16
SMILES,AF4-AF9 inh,CASP6 VEID inh,RAD52 anneal inh,RAD54 inh,XiGFP reactiv,S100A4 inh HTS
CCOc1ccc2c(c1)C(=O)c1cc(OCC(=O)O)ccc1-2,-10,2,-12,3,0,3
Nc1ccc(Sc2ccccc2Cl)nc1,2,43*,-14,nt,0,4
COc1ccc(N2CCN(C3CCCN(S(=O)(=O)c4ccccc4)C3)CC2)cc1 (stereo not given),6,1,-8,-7,0,26
Fc1cccc(Nc2nc(-c3ccncc3)nc3ccccc23)c1,-7,53*,-10,0,0,6
O=C(NC1CCCCC1)N1CCNCC1,0,-1,-10,-6,0,-1
COc1ccc(S(=O)(=O)NNC(=O)Cc2csc(C)n2)cc1[N+](=O)[O-],-3,56*,-1,-9,0,-1
COc1ccc2c3c(n(C)c2c1)[C@@H](CO)N(Cc1ccccc1OC)CC31CCN(C)CC1,26*,nt,-20,nt,?,-7
OCCN=c1cc(-c2ccccc2)oc2ccc(Cl)cc12,nt,nt,nt,82*,nt,nt
COc1ccc(NC(=O)N(C)C[C@@H]2OCCCC[C@H](C)Oc3ccc(NC(=O)Cc4ccccc4)cc3C(=O)N([C@H](C)CO)C[C@@H]2C)cc1,-1,-4,-19,-1,0,-9
O=C(C[C@H]1CC[C@@H](NS(=O)(=O)c2cccc(F)c2)[C@H](CO)O1)NCc1ccc2c(c1)OCO2,2,1,8,1,0,8
CCCN(C)C[C@@H]1Oc2cc(C#CCC(C)C)ccc2S(=O)(=O)N([C@@H](C)CO)C[C@@H]1C,7,0,51*,2,0,-11
